# Experimental data as given in ChEMBL document CHEMBL1147663, “Structure-activity relationships of bifunctional peptides based on overlapping pharmacophores at opioid and cholecystokinin receptors” (J Med Chem, 2006).
# The source made the active and inactive calls. The rule behind the calls is not given here.
# Columns and labels:
# [1] = target: T1, Delta-type opioid receptor (Homo sapiens, UniProt P41143); experiment: Activity against [35S]GTP-gamma-S binding to human delta opioid receptor expressed in HN9.10 cells; format: functional, cell-based
# Method in brief: (§1)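 Membranes (10 μg) from HN9.10 cells stably expressing hDOR or rMOR; various drug concentrations in duplicate or triplicate, 90 min at 30 °C in HEPES pH 7.4 with GDP, MgCl2, NaCl, 0.1 nM [35S]GTPγS; filtration, scintillation counting.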
# Mu-type opioid receptor [2] = target: Mu-type opioid receptor (Cavia porcellus, UniProt P97266); experiment: Agonist activity at mu opioid receptor assessed as inhibition of electrically stimulated Hartley guinea pig ileum contraction; format: functional, tissue-based
# Method in brief: (§2)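 Longitudinal muscle–myenteric plexus strips from male Hartley guinea pig ileum, 1 g tension, oxygenated Krebs at 37 °C; 0.1 Hz, 0.4 ms supramaximal stimulation. […] Integrity checked with 10 nM PL-017. Hill-equation fit, at least four tissues.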
# [3] = target: Delta-type opioid receptor (Mus musculus, UniProt P32300); experiment: Agonist activity at delta opioid receptor assessed as inhibition of electrically stimulated ICR mouse vas deferens contraction; format: functional, tissue-based
# Method in brief: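 Vas deferens from male ICR mice, in 20 mL baths at 0.5 g tension, Mg-free oxygenated Krebs, 37 °C; electrical stimulation 0.1 Hz, 2.0 ms pulses, supramaximal voltage. Cumulative addition to maximal inhibition; integrity checked with 10 nM DPDPE. IC50 by Hill-equation nonlinear least-squares fit, at least four tissues.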
# Mu-type opioid receptor [4] = target: T2, Mu-type opioid receptor (Rattus norvegicus, UniProt P33535); experiment: Displacement of [3H]DAMGO from rat mu opioid receptor expressed in HN9.10 cells; format: cell-based
# Method in brief: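 HN9.10 cell membranes (50 μg) expressing rMOR, 10 test concentrations with 1.0 nM [3H]DAMGO in 50 mM Tris pH 7.4 with peptidase inhibitors and BSA, 3 h at 25 °C, duplicates; filtration, scintillation counting. Nonspecific with 10 μM naloxone. Ki by Cheng–Prusoff.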
# [5] = target: T1, Delta-type opioid receptor; experiment: Displacement of [3H]DPDPE from human delta opioid receptor expressed in HN9.10 cells; format: cell-based
# Method in brief: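 HN9.10 cell membranes (50 μg) expressing hDOR, 10 test concentrations with 1.0 nM [3H]DPDPE in 50 mM Tris pH 7.4 with peptidase inhibitors and BSA, 3 h at 25 °C, duplicates; filtration, scintillation counting. Nonspecific with 10 μM naloxone. Ki by Cheng–Prusoff.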
# [6] = target: T3, Gastrin/cholecystokinin type B receptor (Homo sapiens) (UniProt P32239); settings: HEK293
# T3 sequence (whole entry): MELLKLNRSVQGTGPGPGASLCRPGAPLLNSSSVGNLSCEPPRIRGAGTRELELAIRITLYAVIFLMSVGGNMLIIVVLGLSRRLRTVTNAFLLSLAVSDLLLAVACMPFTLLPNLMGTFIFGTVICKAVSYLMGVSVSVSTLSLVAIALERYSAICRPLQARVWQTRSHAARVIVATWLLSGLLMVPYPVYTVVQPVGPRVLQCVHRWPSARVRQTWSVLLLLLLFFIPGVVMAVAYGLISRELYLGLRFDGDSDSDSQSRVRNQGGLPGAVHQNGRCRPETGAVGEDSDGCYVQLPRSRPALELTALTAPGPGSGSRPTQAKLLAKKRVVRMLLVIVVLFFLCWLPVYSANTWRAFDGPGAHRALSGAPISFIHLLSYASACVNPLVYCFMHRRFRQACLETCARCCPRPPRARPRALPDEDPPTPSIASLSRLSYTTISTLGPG
# [7] = target: T4, Gastrin/cholecystokinin type B receptor (Homo sapiens, UniProt P32239); experiment: Displacement of [125I]CCK-8(SO3) from human CCK2 receptor expressed in HEK293 cells; format: cell-based
# T4 sequence (P32239 whole entry): T3 sequence (whole entry)
# [8] = target: Mu-type opioid receptor (Rattus norvegicus) (UniProt P33535); experiment: (§3) Activity against [35S]GTP-gamma-S binding to rat mu opioid receptor expressed in HN9.10 cells; format: functional, cell-based; method in brief: as §1
# Mu-type opioid receptor [9] = target: T2, Mu-type opioid receptor; experiment: as §3; format: functional, cell-based; method in brief: as §1
# [10] = target: T4, Gastrin/cholecystokinin type B receptor; experiment: Antagonist activity at CCK2 receptor expressed in HEK293 cells assessed as accumulation of [3H]inositol phosphates by PI assay; format: functional, cell-based
# [11] = target: T5, Cholecystokinin receptor type A (Homo sapiens, UniProt P32238); experiment: Displacement of [125I]CCK-8(SO3) from human CCK1 receptor expressed in HEK293 cells; format: cell-based
# T5 sequence (P32238 whole entry): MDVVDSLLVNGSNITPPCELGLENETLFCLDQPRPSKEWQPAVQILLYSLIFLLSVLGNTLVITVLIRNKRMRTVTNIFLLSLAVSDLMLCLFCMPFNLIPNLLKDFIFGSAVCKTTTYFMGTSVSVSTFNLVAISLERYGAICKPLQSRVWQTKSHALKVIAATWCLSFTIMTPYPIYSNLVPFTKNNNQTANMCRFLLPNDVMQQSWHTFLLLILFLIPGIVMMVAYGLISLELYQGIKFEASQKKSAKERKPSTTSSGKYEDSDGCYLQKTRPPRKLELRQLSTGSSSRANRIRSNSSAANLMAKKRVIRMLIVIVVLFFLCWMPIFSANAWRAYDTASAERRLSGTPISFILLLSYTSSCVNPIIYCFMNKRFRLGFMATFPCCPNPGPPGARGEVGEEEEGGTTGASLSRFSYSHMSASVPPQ
# [12] = target: T5, Cholecystokinin receptor type A; experiment: Antagonist activity at CCK1 receptor expressed in HEK 293 cells assessed as accumulation of [3H]inositol phosphates by PI assay; format: functional, cell-based, HEK293
# [13] = target: T6, Cholecystokinin receptor type A (Homo sapiens) (UniProt P32238); settings: HEK293
# T6 sequence (whole entry): T5 sequence (P32238 whole entry)
# [14] = target: Mu-type opioid receptor (Cavia porcellus) (UniProt P97266); experiment: Agonist activity at mu opioid receptor assessed as inhibition of electrically stimulated Hartley guinea pig ileum contraction at 1 uM; format: functional, tissue-based; method in brief: as §2
# [15] = target: Delta-type opioid receptor (Mus musculus) (UniProt P32300); experiment: Agonist activity at delta opioid receptor assessed as inhibition of electrically stimulated ICR mouse vas deferens contraction at 1 uM; format: functional, tissue-based
# Chain of Delta-type opioid receptor (Mus musculus) (P32300 whole entry): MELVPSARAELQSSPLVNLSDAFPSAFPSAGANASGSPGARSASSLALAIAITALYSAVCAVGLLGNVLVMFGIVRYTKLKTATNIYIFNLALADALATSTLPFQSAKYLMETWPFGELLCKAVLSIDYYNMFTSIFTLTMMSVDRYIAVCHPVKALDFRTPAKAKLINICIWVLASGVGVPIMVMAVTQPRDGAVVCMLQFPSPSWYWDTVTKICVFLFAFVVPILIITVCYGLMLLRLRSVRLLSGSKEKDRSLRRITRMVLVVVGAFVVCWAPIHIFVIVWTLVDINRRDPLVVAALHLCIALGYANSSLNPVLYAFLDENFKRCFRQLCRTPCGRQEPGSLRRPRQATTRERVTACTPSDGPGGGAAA
# T1 sequence (P41143 whole entry): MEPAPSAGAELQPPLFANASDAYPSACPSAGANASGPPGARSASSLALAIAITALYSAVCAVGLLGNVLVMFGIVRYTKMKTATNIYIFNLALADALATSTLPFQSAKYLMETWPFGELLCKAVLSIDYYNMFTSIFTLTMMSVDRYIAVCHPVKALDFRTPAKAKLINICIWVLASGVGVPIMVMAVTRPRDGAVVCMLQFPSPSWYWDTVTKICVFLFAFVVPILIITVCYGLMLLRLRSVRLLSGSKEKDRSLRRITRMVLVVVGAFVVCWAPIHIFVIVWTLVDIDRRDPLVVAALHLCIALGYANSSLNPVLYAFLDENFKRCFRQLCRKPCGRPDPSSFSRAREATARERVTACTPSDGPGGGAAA
# Chain of Mu-type opioid receptor (Cavia porcellus, UniProt P97266) (P97266 whole entry): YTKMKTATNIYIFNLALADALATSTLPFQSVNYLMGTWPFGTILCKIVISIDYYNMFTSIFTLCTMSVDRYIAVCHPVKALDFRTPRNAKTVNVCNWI
# Chain of Mu-type opioid receptor (Rattus norvegicus) (P33535 whole entry): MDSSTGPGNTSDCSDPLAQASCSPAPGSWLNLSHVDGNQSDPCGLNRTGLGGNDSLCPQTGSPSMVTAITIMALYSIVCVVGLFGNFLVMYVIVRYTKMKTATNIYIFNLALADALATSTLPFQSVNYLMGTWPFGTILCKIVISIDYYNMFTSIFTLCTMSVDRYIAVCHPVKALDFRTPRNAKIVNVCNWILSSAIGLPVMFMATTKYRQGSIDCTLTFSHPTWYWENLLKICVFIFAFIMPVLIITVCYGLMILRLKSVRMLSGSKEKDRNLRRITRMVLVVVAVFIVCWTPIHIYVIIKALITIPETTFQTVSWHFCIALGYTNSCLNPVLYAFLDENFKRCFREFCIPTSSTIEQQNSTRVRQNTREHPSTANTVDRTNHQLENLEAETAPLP
# T2 sequence (P33535 whole entry): as above
# Chain of Delta-type opioid receptor (Mus musculus, UniProt P32300) (P32300 whole entry): as the sequence (P32300 whole entry) above
# Chain of Mu-type opioid receptor (Cavia porcellus) (P97266 whole entry): as the sequence (P97266 whole entry) above
SMILES,EC50 [1],Emax [1],IC50 (Mu-type opioid receptor [2]),IC50 [3],IC50 (Mu-type opioid receptor [4]),Ki (Mu-type opioid receptor [4]),IC50 [5],Ki [5],Log EC50 [6],IC50 [7],Ki [7],Emax [8],EC50 (Mu-type opioid receptor [9]),EC50 [10],IC50 [11],Ki [11],EC50 [12],Log EC50 [13],inhibition [14],inhibition [15]
CCCC[C@H](NC(=O)[C@@H](Cc1c[nH]c2ccccc12)NC(=O)CNC(=O)[C@@H](CCCC)NC(=O)[C@@H](N)Cc1ccc(O)cc1)C(=O)N[C@@H](CC(=O)O)C(=O)N[C@@H](Cc1ccccc1)C(N)=O,4.1 nM,75%,1000 nM,310 nM,631 nM,270 nM,47.9 nM,20 nM,inactive,2190 nM,2200 nM,110%,20 nM,–,–,–,–,–,–,–
CCCC[C@H](NC(=O)[C@H](Cc1c[nH]c2ccccc12)NC(=O)CNC(=O)[C@@H](Cc1ccccc1)NC(=O)[C@@H](N)Cc1ccc(O)cc1)C(=O)N[C@@H](CC(=O)O)C(=O)N[C@@H](Cc1ccccc1)C(N)=O,0.9 nM,170%,420 nM,12 nM,79.4 nM,34 nM,0.427 nM,0.2 nM,–,25.7 nM,26 nM,180%,1.4 nM,110 nM,97.7 nM,98 nM,300 nM,–,–,–
CCCC[C@@H](NC(=O)[C@@H](N)Cc1ccc(O)cc1)C(=O)NCC(=O)N[C@H](Cc1c[nH]c2ccccc12)C(=O)N(C)[C@@H](CCCC)C(=O)N[C@@H](CC(=O)O)C(=O)N[C@@H](Cc1ccccc1)C(N)=O,–,–,–,700 nM,2880 nM,1200 nM,724 nM,310 nM,inactive,1100 nM,1100 nM,47%,250 nM,–,9120 nM,910 nM,–,inactive,8.8%,–
CCCC[C@@H](C(=O)N[C@@H](CC(=O)O)C(=O)N[C@@H](Cc1ccccc1)C(N)=O)N(C)C(=O)[C@H](Cc1c[nH]c2ccccc12)NC(=O)CNC(=O)[C@@H]1CCCN1C(=O)[C@@H](N)Cc1ccc(O)cc1,–,–,–,–,–,–,3390 nM,1500 nM,–,0.219 nM,0.22 nM,–,–,–,–,–,–,–,1.2%,5%
CCCC[C@H](NC(=O)[C@H](Cc1c[nH]c2ccccc12)NC(=O)CNC(=O)[C@@H](CCCC)NC(=O)[C@@H](N)Cc1ccc(O)cc1)C(=O)N[C@@H](CC(=O)O)C(=O)N[C@@H](Cc1ccccc1)C(N)=O,4.5 nM,81%,210 nM,23 nM,60.3 nM,26 nM,6.03 nM,2.6 nM,–,15.1 nM,15 nM,88%,0.46 nM,1900 nM,9.55 nM,9.6 nM,2500 nM,–,–,–
